Series [1] in a line: Ratio of GI50 for antiproliferative activity against human hTERT-BJ cells incubated for 48 hrs by SRB assay to GI50 for antiproliferative activity against human T47D cells incubated for 48 hrs by SRB assay. In kind it is toxicity, cell-based. As to conditions: hTERT-BJ cells versus T47D cells, read-out: RatioGI50. The method, boiled down: (§1)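 Selectivity is GI50 in the nontumor BJ-hTERT fibroblasts divided by GI50 in each tumor line. All values come from the same 48 h SRB assay, with 0.01−100 μM serial dilutions.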
For orientation: In SRB staining, fixed cells bind dye roughly in proportion to their protein.

Series [2] is described as follows: Ratio of GI50 for antiproliferative activity against human hTERT-BJ cells incubated for 48 hrs by SRB assay to GI50 for antiproliferative activity against human A549 cells incubated for 48 hrs by SRB assay. The method, boiled down: as §1
Series [3] in a line: Ratio of GI50 for antiproliferative activity against human hTERT-BJ cells incubated for 48 hrs by SRB assay to GI50 for antiproliferative activity against human SW1573 cells incubated for 48 hrs by SRB assay. In kind it is toxicity, cell-based. As to conditions: hTERT-BJ cells versus SW1573 cells, read-out: RatioGI50. The essentials: as §1
The next series deals with T47D. Kind of series: Antiproliferative activity against human T47D cells incubated for 48 hrs by SRB assay. The format is functional. The method, boiled down: (§2)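 Cells kept in RPMI 1640 with 5% FBS and 2 mM L-glutamine at 37 °C under 5% CO2. Seeded at 2500 (A549, HBL-100, HeLa, SW1573) or 5000 (T-47D, WiDr, BJ-hTERT) cells/well and left 24 h. Compounds added as serial dilutions (0.01−100 μM) for 48 h. SRB staining read at 530 and 620 nm. GI50 calculated by NCI formulas. Mean of at least two independent experiments ± SD.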

Series [4] in a line: Ratio of GI50 for antiproliferative activity against human hTERT-BJ cells incubated for 48 hrs by SRB assay to GI50 for antiproliferative activity against human HeLa cells incubated for 48 hrs by SRB assay. As to conditions: hTERT-BJ cells versus HeLa cells, read-out: RatioGI50. The format is toxicity, cell-based. The essentials: as §1
The next series relates to HeLa. Briefly: Antiproliferative activity against human HeLa cells incubated for 48 hrs by SRB assay. The format is functional. The method, boiled down: as §2
The subject of a further series is WiDr. Briefly: Antiproliferative activity against human WiDr cells incubated for 48 hrs by SRB assay. In kind it is functional. The essentials: as §2
The test system of another series is HBL-100. Briefly: Antiproliferative activity against human HBL100 cells incubated for 48 hrs by SRB assay. In kind it is functional. As to conditions: HBL-100, 48 h. The essentials: as §2
Series [5] has as its system SW1573. Kind of series: Antiproliferative activity against human SW1573 cells incubated for 48 hrs in presence of P-gp and CYP3A4/5 inhibitor verapamil by SRB assay. The format is functional. The note with it: SW1573, 48 h. The essentials: (§3)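 Wild-type SW1573 (2500 cells/well) and P-gp-overexpressing SW1573/Pgp (5000 cells/well) in RPMI 1640 with 5% FBS. Seeded 24 h, then exposed 48 h to serial dilutions (0.01−100 μM) with or without 10 μM verapamil (final) in the medium. Paclitaxel and vinblastine were reference drugs. SRB read at 530/620 nm. GI50 by NCI formulas, mean of at least two independent experiments ± SD.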

Series [6] is described as follows: Ratio of GI50 for antiproliferative activity against human hTERT-BJ cells incubated for 48 hrs by SRB assay to GI50 for antiproliferative activity against human HBL100 cells incubated for 48 hrs by SRB assay. The method, boiled down: as §1
In series [7] the test system is SW1573. Kind of series: Resistance factor, ratio of GI50 for Antiproliferative activity against human SW1573 cells over-expressing P-gp incubated for 48 hrs in absence of P-gp and CYP3A4/5 inhibitor verapamil by SRB assay to GI50 for antiproliferative activity against human SW1573 cells incubated for 48 hrs in absence of P-gp and CYP3A4/5 inhibitor verapamil by SRB assay. In kind it is functional. The essentials: (§4)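 Resistance factor is GI50 in SW1573/Pgp divided by GI50 in wild-type SW1573. Both come from 48 h SRB assays, run with 10 μM verapamil (final) or without it.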

The subject of series [8] is SW1573. Briefly: Antiproliferative activity against human SW1573 cells over-expressing P-gp incubated for 48 hrs in absence of P-gp and CYP3A4/5 inhibitor verapamil by SRB assay. In kind it is functional. The note with it: SW1573, 48 h. The method, boiled down:
as §3

In series [9] the test system is SW1573. Kind of series: Resistance factor, ratio of GI50 for Antiproliferative activity against human SW1573 cells over-expressing P-gp incubated for 48 hrs in presence of P-gp and CYP3A4/5 inhibitor verapamil by SRB assay to GI50 for antiproliferative activity against human SW1573 cells incubated for 48 hrs in presence of P-gp and CYP3A4/5 inhibitor verapamil by SRB assay. The format is functional. The essentials: as §4

Series [10] relates to SW1573. Briefly: Antiproliferative activity against human SW1573 cells over-expressing P-gp incubated for 48 hrs in presence of P-gp and CYP3A4/5 inhibitor verapamil by SRB assay. The format is functional. The note with it: SW1573, 48 h. The essentials: as §3
The subject of a further series is A549. Kind of series: Antiproliferative activity against human A549 cells incubated for 48 hrs by SRB assay. The format is functional. As to conditions: A549, 48 h. The method, boiled down:
as §2

Series [11] deals with SW1573. Kind of series: Antiproliferative activity against human SW1573 cells incubated for 48 hrs in absence of P-gp and CYP3A4/5 inhibitor verapamil by SRB assay. The note with it: SW1573, 48 h. In kind it is functional. The method, boiled down:
as §3

Series [12] can be described thus: Antiproliferative activity against human hTERT-BJ cells incubated for 48 hrs by SRB assay. In kind it is cell-based. The method, boiled down:
as §2

The subject of series [13] is SW1573. Kind of series: Antiproliferative activity against human SW1573 cells incubated for 48 hrs by SRB assay. The format is functional. As to conditions: SW1573, 48 h. The essentials: as §2
The nature of series [14]: Ratio of GI50 for antiproliferative activity against human hTERT-BJ cells incubated for 48 hrs by SRB assay to GI50 for antiproliferative activity against human WiDr cells incubated for 48 hrs by SRB assay. The format is toxicity, cell-based. As to conditions: hTERT-BJ cells versus WiDr cells, read-out: RatioGI50. The method, boiled down:
as §1

By GI50 is commonly meant the concentration that inhibits growth by half. On to `CCO[C@@H]1O[C@@](C)([C@H]2CC(C)=C(C)C(=O)O2)[C@H]2CC[C@H]3[C@@H]4[C@@H](O)C=C5[C@@H](O)C=CC(=O)[C@]5(C)[C@H]4CC[C@]123`, for which the selectivity ratio at 48 h in series [1], in [3], in series [4] and in series [14] was 2 to 10 in each case. Further, the RatioGI50 is 2 - 10 in series [2], 2 - 10 in series [6], 1.1 in the series with SW1573 [7] and 0.4 in the series on SW1573 [9]. Moreover, the GI50 with T47D was found to be 4.7 µM; in the series with HeLa, 2.5 µM; in the series with WiDr, 6.1 µM; in the series on HBL-100, 3.2 µM; in the series with SW1573 [5] it was 3.9 µM; with SW1573 [8] it was 2.3 µM. The GI50 in the series on SW1573 [10] was determined as 1.7 µM; in the series on A549, 2.8 µM; with SW1573 [11] it was 2.1 µM; with SW1573 [13], 2.4 µM. The GI50 at 48 h in series [12] is greater than 10 µM.

`CO[C@H]1O[C@@](C)([C@H]2CC(C)=C(C)C(=O)O2)[C@H]2CC[C@H]3[C@@H]4[C@@H](O)C=C5[C@@H](O)C=CC(=O)[C@]5(C)[C@H]4CC[C@]123`: the selectivity ratio at 48 h in series [1], in series [3], in series [4] and in [14] was 2 to 10 throughout. Also, the RatioGI50 is recorded as 2 - 10 in [2], 2 - 10 in [6], 1.1 in the series with SW1573 [7] and 0.7 in the series on SW1573 [9]. Also, the GI50 is 3.9 µM with T47D; 3.2 µM with HeLa; greater than 10 µM in the series with WiDr; 3.6 µM with HBL-100; 3.5 µM in the series with SW1573 [5]; 3.3 µM in the series on SW1573 [8]. Besides, the GI50 worked out at 2.3 µM with SW1573 [10], 3.1 µM in the series with A549, 3 µM with SW1573 [11] and 3.3 µM with SW1573 [13]. Moreover, in [12], the GI50 at 48 h is greater than 10 µM.

In the case of `CC1=C(C)C(=O)O[C@@H]([C@](C)(O)[C@H]2CC[C@H]3[C@@H]4[C@@H](O)C=C5[C@@H](O)C=CC(=O)[C@]5(C)[C@H]4CC[C@]23C)C1`, the selectivity ratio at 48 h in [1], in series [3], in [4] and in series [14] was 2 to 10 each time. Moreover, the RatioGI50 in [2] was 2 - 10; in [6], 2 - 10; in the series on SW1573 [7], 0.9; in the series with SW1573 [9], 0.8. Also, the GI50 is greater than 10 µM in the series on T47D; 5.3 µM in the series on HeLa; greater than 10 µM with WiDr; 4.8 µM in the series on HBL-100; 4.2 µM with SW1573 [5]; 3.2 µM in the series with SW1573 [8]. The GI50 is 3.2 µM with SW1573 [10], greater than 10 µM in the series on A549, 3.4 µM with SW1573 [11] and 4.1 µM in the series with SW1573 [13]. The molecule also registered a GI50 at 48 h in series [12] greater than 10 µM.

Take `CC1=C(C)C(=O)O[C@@H]([C@]2(C)OC(O)[C@]34CC[C@H]5[C@@H]([C@@H](O)C=C6[C@@H](O)C=CC(=O)[C@@]65C)[C@@H]3CC[C@H]24)C1` (mixture of isomers): the selectivity ratio at 48 h in [1], in series [3], in [4] and in series [14] was 2 to 10 each time. For the same molecule, the RatioGI50 in series [2] and in series [6] was 2 - 10 each time. For the same molecule, the GI50 in the series on T47D, in the series on HeLa, in the series with WiDr, with HBL-100, with A549 and in the series on SW1573 [13] was greater than 10 µM each time. The same molecule registered a GI50 at 48 h in [12] greater than 10 µM.

(Values after ChEMBL document CHEMBL4316659, “Selective Antiproliferative Withanolides from Species in the Genera Eriolarynx and Deprea” (J Nat Prod, 2019).)
